{"source": "ChEMBL document CHEMBL1250551", "about": "“Improvement of water-solubility of biarylcarboxylic acid peroxisome proliferator-activated receptor (PPAR) δ-selective partial agonists by disruption of molecular planarity/symmetry” (Bioorg Med Chem, 2010)", "key": {"[1]": {"test": "Thermodynamic aqueous solubility of the compound in phosphate buffer at pH 7.4", "format": "physicochemical", "how_it_was_run": "(§1)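 Thermodynamic solubility: about 1 mg solid ground in agate mortar, suspended in 1.0 mL of either 1:15 M phosphate buffer pH 7.4 or an equal-volume mix of that buffer with EtOH. Shaken 48 h at 25 °C, filtered (0.22 µm), filtrate diluted in DMF and quantified by reversed-phase HPLC-UV (262–295 nm) against a calibration curve, corrected for dilution.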"}, "[2]": {"biological_target": "T1, Peroxisome proliferator-activated receptor alpha (Homo sapiens, UniProt Q07869)", "T1 sequence (Q07869 whole entry)": "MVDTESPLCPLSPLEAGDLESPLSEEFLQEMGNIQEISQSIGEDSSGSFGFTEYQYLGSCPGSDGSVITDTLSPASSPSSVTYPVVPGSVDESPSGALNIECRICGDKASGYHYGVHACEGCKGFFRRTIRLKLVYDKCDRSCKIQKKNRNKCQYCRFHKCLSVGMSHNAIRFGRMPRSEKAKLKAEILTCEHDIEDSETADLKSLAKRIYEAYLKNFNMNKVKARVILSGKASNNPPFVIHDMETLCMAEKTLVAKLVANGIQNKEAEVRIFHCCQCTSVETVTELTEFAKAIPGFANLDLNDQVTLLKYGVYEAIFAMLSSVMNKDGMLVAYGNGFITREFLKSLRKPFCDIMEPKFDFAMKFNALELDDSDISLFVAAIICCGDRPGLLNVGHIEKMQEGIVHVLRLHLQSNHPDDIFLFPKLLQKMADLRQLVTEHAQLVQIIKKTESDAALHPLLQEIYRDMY", "test": "Partial agonist activity at human recombinant PPARalpha LBD expressed in HEK293 cells co-transfected with Gal4 assessed as beta-galactosidase activity by luciferase based transactivation assay", "format": "functional, cell-based", "how_it_was_run": "(§2)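 GAL4-hPPAR LBD fusion transactivation: cells co-transfected with CMX-GAL4N-hPPAR LBD receptor plasmid, TK-MH100x4-LUC reporter and CMX β-galactosidase normalization plasmid. Positive controls (fenofibric acid for PPARα; ciglitazone 100 nM for PPARγ) and test compounds added 6 h later; overnight incubation. Luminescence read after luciferin addition; β-galactosidase absorbance at 405 nm used for normalization.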"}, "[3]": {"biological_target": "T2, Peroxisome proliferator-activated receptor gamma (Homo sapiens, UniProt P37231)", "T2 sequence (P37231 whole entry)": "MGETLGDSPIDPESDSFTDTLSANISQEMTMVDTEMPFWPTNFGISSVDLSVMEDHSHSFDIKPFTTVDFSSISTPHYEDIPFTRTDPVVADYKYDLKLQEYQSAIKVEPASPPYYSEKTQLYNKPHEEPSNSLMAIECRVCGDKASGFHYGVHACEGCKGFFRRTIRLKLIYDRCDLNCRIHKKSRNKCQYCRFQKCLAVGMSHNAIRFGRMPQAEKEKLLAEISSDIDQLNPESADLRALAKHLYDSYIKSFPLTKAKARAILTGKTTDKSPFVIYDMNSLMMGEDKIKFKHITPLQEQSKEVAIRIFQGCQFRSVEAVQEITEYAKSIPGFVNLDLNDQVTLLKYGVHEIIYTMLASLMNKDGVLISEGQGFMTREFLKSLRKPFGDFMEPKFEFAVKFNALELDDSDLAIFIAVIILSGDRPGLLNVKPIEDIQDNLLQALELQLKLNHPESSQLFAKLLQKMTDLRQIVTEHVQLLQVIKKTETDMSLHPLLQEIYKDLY", "test": "Partial agonist activity at human recombinant PPARgamma LBD expressed in HEK293 cells co-transfected with Gal4 assessed as beta-galactosidase activity at 1 uM by luciferase based transactivation assay", "format": "functional, cell-based"}, "[4]": {"biological_target": "T3, Peroxisome proliferator-activated receptor delta (Homo sapiens, UniProt Q03181)", "T3 sequence (Q03181 whole entry)": "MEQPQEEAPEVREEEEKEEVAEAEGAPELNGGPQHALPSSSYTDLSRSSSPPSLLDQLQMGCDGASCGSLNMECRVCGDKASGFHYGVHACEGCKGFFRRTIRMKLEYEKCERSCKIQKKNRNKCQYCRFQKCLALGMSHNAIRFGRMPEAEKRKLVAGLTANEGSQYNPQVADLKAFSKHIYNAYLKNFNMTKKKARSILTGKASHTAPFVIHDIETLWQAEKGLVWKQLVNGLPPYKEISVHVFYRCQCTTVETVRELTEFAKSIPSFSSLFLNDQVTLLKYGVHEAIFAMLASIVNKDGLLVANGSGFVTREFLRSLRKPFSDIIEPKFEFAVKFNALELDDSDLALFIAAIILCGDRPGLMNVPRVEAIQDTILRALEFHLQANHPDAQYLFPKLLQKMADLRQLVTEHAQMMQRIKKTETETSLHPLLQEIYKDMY", "test": "Partial agonist activity at human recombinant PPARdelta LBD expressed in HEK293 cells co-transfected with Gal4 assessed as beta-galactosidase activity by luciferase based transactivation assay", "format": "functional, cell-based"}, "[5]": {"test": "Thermodynamic aqueous solubility of the compound in 1:15 M of 50% EtOH and phosphate buffer at pH 7.4", "format": "physicochemical", "details": "for solubility thermodynamic: 50% EtOH and phosphate buffer; for solubility: buffer; call rule not given here", "how_it_was_run": "as §1"}, "[6]": {"biological_target": "T4, Peroxisome proliferator-activated receptor alpha (Homo sapiens) (UniProt Q07869)", "T4 sequence (whole entry)": "T1 sequence (Q07869 whole entry)", "test": "Partial agonist activity at human recombinant PPARalpha LBD expressed in HEK293 cells co-transfected with Gal4 assessed as beta-galactosidase activity by luciferase based transactivation assay relative to fenofibric acid", "format": "functional, cell-based", "how_it_was_run": "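GAL4-based reporter system analogous to the PPARδ assay, using a GAL4 DNA-binding domain–PPARα LBD chimera, TK-MH100x4-LUC reporter and CMX β-galactosidase for normalization. Positive control and test compounds were added 6 h after the preceding step and incubated overnight. Luciferase luminescence was read after luciferin addition, and β-galactosidase by absorbance at 405 nm. Efficacy was expressed relative to fenofibric acid.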"}, "[7]": {"biological_target": "T1, Peroxisome proliferator-activated receptor alpha", "test": "Partial agonist activity at human recombinant PPARalpha LBD expressed in HEK293 cells co-transfected with Gal4 assessed as beta-galactosidase activity at 1 uM by luciferase based transactivation assay", "format": "functional, cell-based", "how_it_was_run": "as §2"}, "[8]": {"biological_target": "T3, Peroxisome proliferator-activated receptor delta", "test": "Partial agonist activity at human recombinant PPARdelta LBD expressed in HEK293 cells co-transfected with Gal4 assessed as beta-galactosidase activity at 1 uM by luciferase based transactivation assay", "format": "functional, cell-based", "how_it_was_run": "as §2"}}, "data": [{"smiles": "CCCCOc1ccc(-c2c(C)ncc(C(=O)O)c2C)cc1CNC(=O)c1ccc(C(F)(F)F)cc1F", "values": [{"measurement": "solubility thermodynamic", "setting": "[1]", "result": 2700, "unit": "µg/mL"}, {"measurement": "EC50", "setting": "[2]", "result": 4200, "unit": "nM"}, {"measurement": "EC50", "setting": "[3]", "result": "Not Active"}, {"measurement": "EC50", "setting": "[4]", "result": 76, "unit": "nM"}, {"measurement": "solubility thermodynamic", "setting": "[5]", "result": 17700, "unit": "µg/mL"}, {"measurement": "Efficacy", "setting": "[6]", "result": 100, "unit": "%"}]}, {"smiles": "CCCCOc1ccc(-c2cccc(C(=O)O)c2C)cc1CNC(=O)c1ccc(C(F)(F)F)cc1F", "values": [{"measurement": "solubility thermodynamic", "setting": "[1]", "result": "< 1", "unit": "µg/mL"}, {"measurement": "EC50", "setting": "[3]", "result": "Not Active"}, {"measurement": "solubility thermodynamic", "setting": "[5]", "result": 9950, "unit": "µg/mL"}]}, {"smiles": "CCCCOc1ccc(-c2ccc(C(=O)O)cc2C)cc1CNC(=O)c1ccc(C(F)(F)F)cc1F", "values": [{"measurement": "solubility thermodynamic", "setting": "[1]", "result": "< 1", "unit": "µg/mL"}, {"measurement": "EC50", "setting": "[7]", "result": "Not Active"}, {"measurement": "solubility thermodynamic", "setting": "[5]", "result": 985, "unit": "µg/mL"}]}, {"smiles": "CCCCOc1ccc(-c2ccc(C(=O)O)cc2)cc1CNC(=O)c1ccc(C(F)(F)F)cc1F", "values": [{"measurement": "solubility thermodynamic", "setting": "[1]", "result": "< 1", "unit": "µg/mL"}, {"measurement": "EC50", "setting": "[3]", "result": "Not Active"}, {"measurement": "solubility thermodynamic", "setting": "[5]", "result": 375, "unit": "µg/mL"}]}, {"smiles": "CCCC(=O)Oc1ccc(-c2ccc(C(=O)O)cc2)cc1CNC(=O)c1ccc(C(F)(F)F)cc1F", "values": [{"measurement": "EC50", "setting": "[8]", "result": "Not Active"}]}, {"smiles": "CCCCOc1ccc(-c2ccc(C(=O)O)cn2)cc1CNC(=O)c1ccc(C(F)(F)F)cc1F", "values": [{"measurement": "EC50", "setting": "[7]", "result": "Not Active"}, {"measurement": "EC50", "setting": "[3]", "result": "Not Active"}]}, {"smiles": "CCCCOc1ccc(-c2ccc(C(=O)O)cc2F)cc1CNC(=O)c1ccc(C(F)(F)F)cc1F", "values": [{"measurement": "solubility thermodynamic", "setting": "[1]", "result": "< 1", "unit": "µg/mL"}, {"measurement": "EC50", "setting": "[7]", "result": "Not Active"}, {"measurement": "EC50", "setting": "[3]", "result": "Not Active"}, {"measurement": "solubility thermodynamic", "setting": "[5]", "result": 3220, "unit": "µg/mL"}]}, {"smiles": "CCCCOc1ccc(-c2ccc(C(=O)O)o2)cc1CNC(=O)c1ccc(C(F)(F)F)cc1F", "values": [{"measurement": "EC50", "setting": "[7]", "result": "Not Active"}, {"measurement": "EC50", "setting": "[3]", "result": "Not Active"}]}, {"smiles": "O=C(O)c1ccc(-c2ccc(OCCCO)c(CNC(=O)c3ccc(C(F)(F)F)cc3F)c2)cc1", "values": [{"measurement": "EC50", "setting": "[8]", "result": "Not Active"}]}, {"smiles": "CCCCOc1ccc(-c2ccc(C(=O)O)nc2)cc1CNC(=O)c1ccc(C(F)(F)F)cc1F", "values": [{"measurement": "EC50", "setting": "[7]", "result": "Not Active"}, {"measurement": "EC50", "setting": "[3]", "result": "Not Active"}]}, {"smiles": "COCCOc1ccc(-c2ccc(C(=O)O)cc2)cc1CNC(=O)c1ccc(C(F)(F)F)cc1F", "values": [{"measurement": "EC50", "setting": "[8]", "result": "Not Active"}]}, {"smiles": "CCCCOc1ccc(-c2cncc(C(=O)O)c2)cc1CNC(=O)c1ccc(C(F)(F)F)cc1F", "values": [{"measurement": "solubility thermodynamic", "setting": "[1]", "result": 7.62, "unit": "µg/mL"}, {"measurement": "EC50", "setting": "[2]", "result": 4000, "unit": "nM"}, {"measurement": "EC50", "setting": "[3]", "result": "Not Active"}, {"measurement": "EC50", "setting": "[4]", "result": 220, "unit": "nM"}, {"measurement": "solubility", "setting": "[5]", "result": 9030, "unit": "µg/mL"}]}, {"smiles": "CCCCOc1ccc(-c2c(F)ccc(C(=O)O)c2F)cc1CNC(=O)c1ccc(C(F)(F)F)cc1F", "values": [{"measurement": "solubility thermodynamic", "setting": "[1]", "result": 21.7, "unit": "µg/mL"}, {"measurement": "EC50", "setting": "[7]", "result": "Not Active"}, {"measurement": "EC50", "setting": "[3]", "result": "Not Active"}, {"measurement": "EC50", "setting": "[4]", "result": 5.7, "unit": "nM"}, {"measurement": "solubility", "setting": "[5]", "result": 10400, "unit": "µg/mL"}]}, {"smiles": "CCCCOc1ccc(-c2cccc(C(=O)O)c2)cc1CNC(=O)c1ccc(C(F)(F)F)cc1F", "values": [{"measurement": "solubility thermodynamic", "setting": "[1]", "result": "< 1", "unit": "µg/mL"}, {"measurement": "EC50", "setting": "[3]", "result": "Not Active"}, {"measurement": "solubility", "setting": "[5]", "result": 1350, "unit": "µg/mL"}]}]}
